ChEMBL document CHEMBL1139871, “Selective urokinase-type plasminogen activator inhibitors. 4. 1-(7-sulfonamidoisoquinolinyl)guanidines” (J Med Chem, 2007)
Values after ≈ are worked out from the molar mass of the structure shown.

Key:
Homo sapiens [1] = species: Homo sapiens; assay: Protein binding in human plasma; conditions: read-out: PPB (converted)
Prothrombin (Bos taurus) = Prothrombin (Bos taurus) (UniProt P00735); assay: Inhibition of bovine thrombin at 10 uM
In short: (§1)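 Chromogenic enzyme assays against coagulation proteases: bovine thrombin, human factors VIIa and IXa.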

[2] = biological target: Coagulation factor X (Homo sapiens) (UniProt P00742); assay: Inhibition of factor 10a at 10 uM
In short: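 Human coagulation enzyme tested in a chromogenic enzyme assay. Percent inhibition was read at a single inhibitor concentration.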

Homo sapiens [3] = species: Homo sapiens; assay: Solubility in human plasma
Coagulation factor IX = Coagulation factor IX (Homo sapiens, UniProt P00740); assay: Inhibition of factor 9a
In short: as §1

[4] = Dissociation constant, pKa of the compound; assay type: physicochemical
[5] = biological target: T1, Urokinase-type plasminogen activator (Homo sapiens, UniProt P00749); assay: Inhibition of uPA in pig granulation tissue homogenate
[6] = Lipophilicity, log D at pH7.4; assay type: physicochemical; conditions: buffer, pH 7.4
[7] = biological target: T2, Coagulation factor VII (Homo sapiens) (UniProt P08709); assay: Inhibition of factor 7a at 10 uM
T2 sequence (whole entry): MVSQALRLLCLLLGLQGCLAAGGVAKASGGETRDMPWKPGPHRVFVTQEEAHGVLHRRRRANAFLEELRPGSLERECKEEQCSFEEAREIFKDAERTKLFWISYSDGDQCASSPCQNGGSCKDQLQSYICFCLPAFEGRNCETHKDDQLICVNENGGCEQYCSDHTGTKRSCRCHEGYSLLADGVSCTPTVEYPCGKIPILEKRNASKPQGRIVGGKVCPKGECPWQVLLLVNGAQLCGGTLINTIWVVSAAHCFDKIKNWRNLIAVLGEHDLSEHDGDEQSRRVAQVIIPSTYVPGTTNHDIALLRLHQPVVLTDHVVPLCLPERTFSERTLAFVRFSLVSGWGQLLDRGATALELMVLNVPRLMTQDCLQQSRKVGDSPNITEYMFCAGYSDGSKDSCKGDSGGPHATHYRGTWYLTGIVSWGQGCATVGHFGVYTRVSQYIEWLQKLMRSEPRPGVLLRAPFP
In short: as §1

[8] = biological target: T1, Urokinase-type plasminogen activator; assay: Inhibition of human uPA in human wound fluid
[9] = Solubility in phosphate buffered saline at pH 6.5; assay type: physicochemical
In short: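 Solubility measured in phosphate-buffered saline, pH 6.5.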

[10] = biological target: T3, Tissue-type plasminogen activator (Homo sapiens, UniProt P00750); assay: Inhibition of human tPA
In short: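 Human one-chain tPA 0.4 µg/mL (final) with 0.1 mg/mL tPA stimulator, preincubated 15 min at 37 °C with inhibitor in 75 mM Tris pH 8.1, 50 mM NaCl. Then 0.4 mM S-2288 (H-D-Ile-Pro-Arg-pNA) added, 60 min at 37 °C. A405 read after preincubation and after substrate incubation, background subtracted. IC50 from % inhibition vs concentration. Ki = IC50/(1+[S]/Km), Km 250 µM.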
Target sequence in this assay (P00750 whole entry): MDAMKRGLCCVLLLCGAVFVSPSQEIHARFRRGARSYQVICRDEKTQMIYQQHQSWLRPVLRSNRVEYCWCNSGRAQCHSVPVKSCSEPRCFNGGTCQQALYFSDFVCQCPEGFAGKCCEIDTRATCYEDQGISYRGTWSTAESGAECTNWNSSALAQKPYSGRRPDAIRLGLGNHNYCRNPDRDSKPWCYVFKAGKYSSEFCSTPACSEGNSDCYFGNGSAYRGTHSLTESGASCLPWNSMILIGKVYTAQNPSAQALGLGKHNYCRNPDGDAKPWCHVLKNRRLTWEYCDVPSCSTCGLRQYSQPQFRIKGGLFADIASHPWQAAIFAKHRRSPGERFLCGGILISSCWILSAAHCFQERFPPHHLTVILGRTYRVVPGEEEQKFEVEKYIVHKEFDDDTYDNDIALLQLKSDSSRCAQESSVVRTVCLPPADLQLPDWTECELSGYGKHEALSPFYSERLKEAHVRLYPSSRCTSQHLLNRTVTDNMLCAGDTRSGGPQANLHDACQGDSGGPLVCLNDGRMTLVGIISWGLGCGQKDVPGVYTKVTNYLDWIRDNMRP

Plasminogen [11] = biological target: T4, Plasminogen (Homo sapiens, UniProt P00747); assay: Inhibition of human plasmin
In short: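 Human plasmin 0.7 µg/mL with 0.2 mM Chromozym-PL and varied inhibitor in Tris pH 8.1/NaCl buffer. Preincubated 15 min at 37 °C, then 30 min at 37 °C with substrate. A405 background-subtracted, % inhibition plotted for IC50.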

[12] = biological target: T1, Urokinase-type plasminogen activator
Plasminogen [13] = biological target: T4, Plasminogen; assay: Inhibition of human plasmin at 100 uM
In short: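 Human plasmin (0.7 µg/mL) preincubated with inhibitor for 15 min at 37 °C in 75 mM Tris pH 8.1, 50 mM NaCl. Then incubated with 0.2 mM Chromozym-PL for 30 min at 37 °C. Absorbance read at 405 nm, background at time zero subtracted, and percent inhibition calculated.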

[14] = biological target: T3, Tissue-type plasminogen activator; assay: Inhibition of human tPA at 100 uM
In short: (§2)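 Human one-chain tPA (0.4 µg/mL final) with 0.1 mg/mL tPA stimulator, preincubated with inhibitor for 15 min at 37 °C in 75 mM Tris pH 8.1, 50 mM NaCl. Then incubated with 0.4 mM S-2288 substrate for 60 min at 37 °C. Absorbance read at 405 nm, background subtracted, and percent inhibition calculated.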
Target sequence in this assay (P00750 36-562 limits assumed): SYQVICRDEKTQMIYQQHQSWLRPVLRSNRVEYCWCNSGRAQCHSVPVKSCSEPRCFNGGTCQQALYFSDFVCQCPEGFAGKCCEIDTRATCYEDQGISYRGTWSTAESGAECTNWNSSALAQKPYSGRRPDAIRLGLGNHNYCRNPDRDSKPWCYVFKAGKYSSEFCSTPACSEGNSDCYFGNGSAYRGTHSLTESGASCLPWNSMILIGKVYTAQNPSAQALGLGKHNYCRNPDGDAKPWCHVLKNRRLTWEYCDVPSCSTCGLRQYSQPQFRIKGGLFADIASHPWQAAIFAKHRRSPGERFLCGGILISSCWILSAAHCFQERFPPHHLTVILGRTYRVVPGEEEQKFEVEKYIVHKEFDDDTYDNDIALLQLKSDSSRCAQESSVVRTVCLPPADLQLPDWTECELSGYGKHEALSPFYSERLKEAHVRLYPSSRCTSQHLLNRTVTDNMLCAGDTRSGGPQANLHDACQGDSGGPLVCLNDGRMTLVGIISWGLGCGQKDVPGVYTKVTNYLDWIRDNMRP

[15] = biological target: T3, Tissue-type plasminogen activator; assay: Inhibition of human tPA at 30 uM
In short: as §2
Target sequence in this assay (P00750 36-562 limits assumed): as above

T4 sequence (P00747 97-580 limits assumed): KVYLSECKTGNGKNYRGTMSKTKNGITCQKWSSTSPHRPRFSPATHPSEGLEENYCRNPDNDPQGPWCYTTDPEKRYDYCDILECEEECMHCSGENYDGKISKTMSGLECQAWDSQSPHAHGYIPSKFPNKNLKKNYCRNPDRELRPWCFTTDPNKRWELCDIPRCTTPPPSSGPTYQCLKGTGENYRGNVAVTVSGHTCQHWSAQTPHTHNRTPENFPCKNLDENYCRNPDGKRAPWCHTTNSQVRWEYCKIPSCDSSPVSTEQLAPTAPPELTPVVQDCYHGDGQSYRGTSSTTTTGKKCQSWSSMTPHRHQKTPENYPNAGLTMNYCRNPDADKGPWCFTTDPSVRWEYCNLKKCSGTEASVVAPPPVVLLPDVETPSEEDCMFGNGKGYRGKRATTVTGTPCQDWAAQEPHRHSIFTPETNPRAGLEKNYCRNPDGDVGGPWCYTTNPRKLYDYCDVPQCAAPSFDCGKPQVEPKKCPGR
T4 sequence (P00747 581-810 limits assumed): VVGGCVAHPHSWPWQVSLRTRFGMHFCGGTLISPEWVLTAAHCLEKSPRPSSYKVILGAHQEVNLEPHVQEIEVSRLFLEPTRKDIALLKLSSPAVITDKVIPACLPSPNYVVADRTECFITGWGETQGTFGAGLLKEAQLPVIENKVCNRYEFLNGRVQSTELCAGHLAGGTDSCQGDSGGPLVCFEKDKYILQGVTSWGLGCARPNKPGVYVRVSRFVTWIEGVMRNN
Coagulation factor IX, sequence (P00740 47-191 limits assumed): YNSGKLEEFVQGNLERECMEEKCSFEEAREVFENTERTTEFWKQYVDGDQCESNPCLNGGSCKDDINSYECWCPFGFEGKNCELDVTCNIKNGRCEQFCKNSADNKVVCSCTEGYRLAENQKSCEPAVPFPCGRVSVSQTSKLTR
Coagulation factor IX, sequence (P00740 227-461 limits assumed): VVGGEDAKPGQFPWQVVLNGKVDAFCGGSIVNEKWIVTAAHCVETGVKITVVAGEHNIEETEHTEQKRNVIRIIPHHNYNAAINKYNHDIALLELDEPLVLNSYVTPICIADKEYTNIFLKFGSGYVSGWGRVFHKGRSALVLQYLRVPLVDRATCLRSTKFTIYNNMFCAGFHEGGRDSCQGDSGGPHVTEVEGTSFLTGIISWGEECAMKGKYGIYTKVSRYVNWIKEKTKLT
Coagulation factor X (Homo sapiens), sequence (P00742 41-179 limits assumed): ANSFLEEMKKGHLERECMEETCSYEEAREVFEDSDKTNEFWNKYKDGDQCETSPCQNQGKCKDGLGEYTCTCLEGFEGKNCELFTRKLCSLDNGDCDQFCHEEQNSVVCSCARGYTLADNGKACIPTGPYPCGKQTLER
Coagulation factor X (Homo sapiens), sequence (P00742 235-488 limits assumed): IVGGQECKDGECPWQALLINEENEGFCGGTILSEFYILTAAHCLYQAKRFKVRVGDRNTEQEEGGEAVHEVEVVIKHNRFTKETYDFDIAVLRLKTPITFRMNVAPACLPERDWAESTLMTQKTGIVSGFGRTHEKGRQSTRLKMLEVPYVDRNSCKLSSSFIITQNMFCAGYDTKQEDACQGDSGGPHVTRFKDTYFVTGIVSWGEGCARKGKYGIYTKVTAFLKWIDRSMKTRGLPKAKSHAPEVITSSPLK

Row | SMILES | Ki [10] [µM] | Ki (Plasminogen [11]) [µM] | Ki [12] [µM] | also measured
1 | NC(N)=Nc1nccc2c(Cl)cc(-c3cccc(C(=O)O)c3)cc12 |  |  |  | fraction unbound (Homo sapiens [1]): 0.002; inhibition (Prothrombin (Bos taurus)): 2%; inhibition [2]: 0%; solubility (Homo sapiens [3]): 60 µM (≈ 20.4 µg/mL); Ki (Coagulation factor IX): 1.24 µM; pKa [4]: 2.35; IC50 [5]: 8.35 µM; logD [6]: 2.3; inhibition [7]: 3%; IC50 [8]: 6.91 µM; solubility [9]: < 1 µg/mL
2 | NC(N)=Nc1ncc(Cl)c2ccc(S(=O)(=O)N(CC(=O)O)CC3CCCC3)cc12 | > 100 | 23 | 0.031 | 
3 | NC(N)=Nc1ncc(Cl)c2ccc(S(=O)(=O)Nc3ccccc3C(=O)O)cc12 | > 100 | 33 | 0.086 | 
4 | NC(N)=Nc1ncc(Cl)c2ccc(S(=O)(=O)Nc3cccc(C(=O)O)c3)cc12 | > 100 | 9.8 | 0.059 | 
5 | CN(C)CCN(C1(C(=O)O)CCCC1)S(=O)(=O)c1ccc2c(Cl)cnc(N=C(N)N)c2c1 | 23 | 32 |  | 
6 | CCOC(=O)C1(NS(=O)(=O)c2ccc3c(Cl)cnc(N=C(N)N)c3c2)CCCC1 | 23 | > 100 | 0.014 | inhibition (Plasminogen [13]): < 50%
7 | NC(N)=Nc1ncc(Cl)c2ccc(S(=O)(=O)NC3(C(=O)N4CCOCC4)CCCC3)cc12 | 34.4 | > 30 | 0.0016 | 
8 | NC(N)=Nc1ncc(Cl)c2ccc(S(=O)(=O)N3CCCC3)cc12 | > 30 | > 30 |  | 
9 | NC(N)=Nc1ncc(Cl)c2ccc(S(=O)(=O)N3CCCC[C@@H]3C(=O)O)cc12 | > 100 | > 100 |  | 
10 | NC(N)=Nc1ncc(Cl)c2ccc(S(=O)(=O)NC3(C(=O)O)CCOCC3)cc12 | > 100 | 41 |  | 
11 | NC(N)=Nc1ncc(Cl)c2ccc(S(=O)(=O)N3CC(C(=O)O)C3)cc12 |  |  | 0.33 | 
12 | NC(N)=Nc1ncc(Cl)c2ccc(S(=O)(=O)N(CC(=O)O)c3ccccc3)cc12 | > 100 | > 100 | 0.029 | 
13 | CN1CCN(C(=O)C2(NS(=O)(=O)c3ccc4c(Cl)cnc(N=C(N)N)c4c3)CCCC2)CC1 | 34.7 | 65 | 0.0014 | 
14 | NC(N)=Nc1nccc2ccc(S(N)(=O)=O)cc12 | 24 | 13 | 0.28 | 
15 | NC(N)=Nc1ncc(Cl)c2ccc(S(=O)(=O)NC3(C(=O)O)CCC3)cc12 | > 100 | 16 |  | inhibition [14]: < 50%
16 | CC(C)[C@@H](NS(=O)(=O)c1ccc2c(Cl)cnc(N=C(N)N)c2c1)C(=O)O | 38 | 16 | 0.019 | 
17 | NC(N)=Nc1ncc(Cl)c2ccc(S(=O)(=O)N3CCC[C@@H]3CO)cc12 |  |  | 0.16 | 
18 | NC(N)=Nc1ncc(Cl)c2ccc(S(=O)(=O)NC3CCCC3)cc12 | > 30 | > 100 | 0.071 | inhibition [15]: < 50%
19 | CC(C)(C)[C@@H](NS(=O)(=O)c1ccc2c(Cl)cnc(N=C(N)N)c2c1)C(=O)O | > 100 | > 100 | 0.022 | 
20 | CN(CC(=O)O)S(=O)(=O)c1ccc2c(Cl)cnc(N=C(N)N)c2c1 | > 100 | > 100 |  | inhibition [14]: < 50%
21 | NC(N)=Nc1nccc2ccc(S(=O)(=O)Nc3ccccc3)cc12 | 15 | 3.2 |  | 
